Test results as given in ChEMBL document CHEMBL1133103, “Design, synthesis, and structure-activity relationships of novel non-imidazole histamine H(3) receptor antagonists” (J Med Chem, 2000).

Experiments:
[1] = biological target: T1, Histamine H3 receptor (Cavia porcellus, UniProt Q9JI35); assay: In vitro binding affinity for histamine H3 receptor was determined in guinea-pig cerebral cortex using [3H](R)-alpha-methylhistamine; format: tissue-based
[2] = biological target: Histamine H3 receptor (Cavia porcellus) (UniProt Q9JI35); assay: Tested in vitro against histamine H3 receptor mediated inhibition of cholinergic neurogenic contractions in isolated guinea pig ileum; format: functional, tissue-based
Sequence of Histamine H3 receptor (Cavia porcellus) (Q9JI35 whole entry): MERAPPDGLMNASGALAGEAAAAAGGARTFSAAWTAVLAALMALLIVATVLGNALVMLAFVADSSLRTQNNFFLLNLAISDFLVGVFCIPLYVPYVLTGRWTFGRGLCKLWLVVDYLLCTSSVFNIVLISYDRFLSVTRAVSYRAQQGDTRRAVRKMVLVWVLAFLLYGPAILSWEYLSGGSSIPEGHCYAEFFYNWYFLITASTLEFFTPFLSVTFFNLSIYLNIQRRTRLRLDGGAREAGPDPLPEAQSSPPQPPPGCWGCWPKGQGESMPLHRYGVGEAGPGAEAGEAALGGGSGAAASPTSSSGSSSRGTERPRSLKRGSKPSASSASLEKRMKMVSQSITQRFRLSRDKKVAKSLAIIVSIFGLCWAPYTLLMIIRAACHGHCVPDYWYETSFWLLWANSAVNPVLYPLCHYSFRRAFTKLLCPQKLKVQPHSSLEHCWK
Outline: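 Electrically stimulated guinea-pig ileum, where H3 receptors mediate inhibition of cholinergic neurogenic contractions. Agonist was (R)-α-methylhistamine. pKB ± SEM was estimated from single shifts of the agonist concentration-effect curve in at least four separate tissues, for compounds acting as surmountable antagonists. Compounds were given as dihydrochloride salts.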

[3] = biological target: T1, Histamine H3 receptor; assay: In vitro binding affinity towards histamine H3 receptor was determined in guinea-pig cerebral cortex using [3H](R)-alpha-methylhistamine

T1 sequence (Q9JI35 whole entry): as above

Compound	Ki [1]	pKB [2]	Ki [3]
N=C(N)N(CCCCCCCN1CCCC1)Cc1ccc(Cl)cc1	2 nM	8.38	–
N=C(NCCCCN1CCCC1)NCc1ccc(Cl)cc1	5.13 nM	7.32	–
N=C(NCCCN1CCCC1)NCc1ccccc1	20 nM	6.2	–
N=C(NCCCCCN1CCCC1)NCC1CCCCCC1	3.55 nM	7.67	–
N=C(NCCCCCN1CCCCCCC1)NCC12CC3CC(CC(C3)C1)C2	30.2 nM	7.37	–
N=C(NCCCN1CCCC1)Nc1ccc(Cl)cc1	53.7 nM	6.03	–
N=C(N)N(CCCCCCN1CCCC1)Cc1ccc(Cl)cc1	4.17 nM	8.39	–
N=C(N)N(CCCCCN1CCCC1)Cc1ccc(Cl)cc1	1.07 nM	7.91	–
N=C(NCCCCN1CCCC1)NCCc1ccc(Cl)cc1	6.76 nM	6.24	–
N=C(N)N(CCCCCCCCN1CCCC1)Cc1ccc(Cl)cc1	4.68 nM	8.09	–
N=C(NCCCCCN1CCCC1)NCC12CC3CC(CC(C3)C1)C2	3.55 nM	7.9	–
N=C(NCCCCCN1CCCC1)NCCc1ccc(Cl)cc1	7.59 nM	7.06	–
O=S(=O)(Cc1ccc(Cl)cc1)NCCCN1CCCC1	537 nM	6.24	–
N=C(NCCCCCN1CCCC1)NCc1ccc(Cl)cc1	5.37 nM	7.3	–
N=C(NCCCCCN1CCCC1)NCC1CCCCC1	1.41 nM	7.52	–
O=S(=O)(NCCCN1CCCC1)c1ccc2ccccc2c1	324 nM	5.96	–
O=[N+]([O-])c1ccc(OCCCCCN2CCCC2)cc1	–	–	39 nM
N=C(NCCCCCN1CCCCC1)NCC12CC3CC(CC(C3)C1)C2	10.7 nM	8.14	–
N=C(NCCCN1CCCC1)NCc1cccc(Br)c1	25.7 nM	6.46	–
CN(C)CCCNS(=O)(=O)c1ccc2ccccc2c1	1000 nM	5.52	–
N=C(NCCCN1CCCC1)NCc1ccc(C(F)(F)F)cc1	100 nM	6.1	–
N=C(NCCCN1CCCC1)NCc1ccc(Br)cc1	4.68 nM	6.45	–

Further compounds by falling Ki [1], results first:

Ki [1]	pKB [2]	Compound	Ki [3]
407 nM	5.66	S=C(NCCCN1CCCC1)NCc1ccc(Cl)cc1	–
229 nM	6.21	O=S(=O)(NCCCN1CCCC1)NCc1ccc(Cl)cc1	–
83.2 nM	6.08	COc1ccc(C/N=C(\N)NCCCN2CCCC2)cc1	–
56.2 nM	6.42	N=C(NCCCN1CCCC1)NCc1ccc(Cl)cc1	–
53.7 nM	6.43	N=C(NCCCN1CCCC1)NCc1ccc(I)cc1	–
47.9 nM	5.93	CN(C)CCCSC(=N)N	–
42.7 nM	6.27	N=C(NCCCN1CCCC1)NCc1ccccc1Br	–
7.94 nM	7.84	N=C(NCCCCCN1CCCCCC1)NCC12CC3CC(CC(C3)C1)C2	–
7.94 nM	7.34	N=C(N)N(CCCCN1CCCC1)Cc1ccc(Cl)cc1	–
6.31 nM	–	O=[N+]([O-])c1ccc(OCCCN2CCC(Nc3nc4ccccc4s3)CC2)cc1	–
0.933 nM	6.68	N=C(NCCCN1CCCC1)NCCc1ccc(Cl)cc1	–
